Experimental data gathered from unrelated publications.
Lines come from different studies, so protocols differ.
Cell line: MDA-MB-231
Observed: cell growth or viability

| Structure (SMILES) | assay | conditions | quantity | value |
| --- | --- | --- | --- | --- |
| COc1cc2c3c(n(CCCNC(C)C)c(=O)c2cc1OC)-c1nc2c(cc1C3=O)OCO2 | MTS | 72 h | IC50 | 644 nM |
| O=C(/C=C/c1cccc(F)c1)Nc1cc(-c2ccnc(N3CCC(O)CC3)c2)ccn1 | MTT | 5 µM | inhibition | 75.8% |
| C[C@@H]1CC[C@@H]([C@@](O)(CNCc2cccc3ccccc23)COCc2ccccc2)[C@H](OCc2ccccc2)C1 | MTT | 10 µM, 72 h | inhibition | 83% |
| Cc1cccc(/C=C/C(=O)Nc2cccc(-c3ccnc(N4CCC(O)CC4)c3)c2)c1 | MTT | 5 µM | inhibition | 63.5% |
| Nc1ccccc1NC(=O)c1ccc(CNC(=O)OCc2cccnc2)cc1 | MTT | 48 h | IC50 | 2930 nM |
| COc1ccc(CNC[C@@](C)(O)[C@@H]2CC[C@@H](C)C[C@H]2OCc2ccccc2)cc1 | MTT | 10 µM, 72 h | inhibition | 45.7% |
| Cc1cccc(/C=C/C(=O)Nc2cccc(-c3ccnc(N4CCC(CO)CC4)c3)c2)c1 | MTT | 5 µM | inhibition | 76.4% |
| Cc1c(Cc2ccccc2)c(=O)oc2c(C)c(OCC(=O)NN=Cc3ccc(Cl)cc3)ccc12 | MTT | 62.5 µg/mL | viability | 47.1% |
| Nc1ccccc1NC(=O)c1ccc(CNc2ccc(NC3=C(Cl)C(=O)c4ncccc4C3=O)cc2)cc1 | MTT | 48 h | IC50 | 2440 nM |
| CCNC(=S)NNC(=O)COc1ccc2c(C)c(CC)c(=O)oc2c1C | MTT | 1000 µg/mL | viability | 4.73% |
| COc1ccc(CNC[C@](O)(COCc2ccc(OC)cc2)[C@@H]2CC[C@@H](C)C[C@H]2OCc2ccc(OC)cc2)cc1 | MTT | 30 µM, 72 h | inhibition | 98.8% |
| CC(=NNC(=O)COc1ccc2c(C)c(Cc3ccccc3)c(=O)oc2c1C)c1ccc(Br)cc1 | MTT | 250 µg/mL | viability | 22.8% |
| CCNCCCn1c2c(c3cc(OC)c(OC)cc3c1=O)C(=O)c1cc3c(nc1-2)OCO3 | MTS | 72 h | IC50 | 476 nM |
| COc1ccc(COC[C@@](O)(CNCc2ccc(F)cc2)[C@@H]2CC[C@@H](C)C[C@H]2OCc2ccc(OC)cc2)cc1 | MTT | 30 µM, 72 h | inhibition | 99.2% |
| CCc1c(C)c2ccc(OCC(=O)NN=Cc3ccc([N+](=O)[O-])cc3)cc2oc1=O | MTT | 31.25 µg/mL | viability | 36.3% |
| COc1cc([C@@H]2c3cc4c(cc3[C@@H](O[C@@H]3O[C@@H]5CO[C@@H](C)O[C@H]5[C@H](O)[C@H]3O)[C@H]3COC(=O)[C@H]23)OCO4)cc(OC)c1O | MTT | 48 h | IC50 | 43200 nM |
| Cn1cc(-n2cnc3c(NCc4nc5cc(Cl)c(Cl)cc5[nH]4)nc(N4CCOCC4)nc32)cn1 |  | 5 days | EC50 | 32.4 nM |

| Structure (SMILES) | assay | conditions | quantity | value |
| --- | --- | --- | --- | --- |
| CC(C)CS(=O)(=O)NCc1cccc(-c2ccc3c(NC(=O)CC4CC4)n[nH]c3c2)c1 | ATP luminescence | 48 h | IC50 | 60000 nM |
| CCc1c(C)c2ccc(OCc3nnc(S)n3N)c(C)c2oc1=O | MTT | 500 µg/mL | viability | 2.85% |
| COc1cc2c3c(n(CCCn4ccnc4)c(=O)c2cc1OC)-c1nc2c(cc1C3=O)OCO2 | MTS | 72 h | IC50 | 1510 nM |
| C=CC(=O)c1cccnc1Nc1cccc(C(F)(F)F)c1 | SRB | 48 h | GI50 | 14600 nM |
| C[C@@H]1CC[C@@H]([C@@](O)(CNCc2ccccc2)COCc2ccccc2)[C@H](OCc2ccccc2)C1 | MTT | 30 µM, 72 h | inhibition | 97% |
| Cc1cc(NC(=O)C=Cc2ccccc2)cc(-c2ccnc(N3CCOCC3)c2)c1 | MTT | 5 µM | inhibition | 17.7% |
| C=CCOc1ccc2c(C)c(CC)c(=O)oc2c1C | MTT | 31.25 µg/mL | viability | 99.7% |
| C=C(COCc1ccc(F)cc1)[C@@H]1CC[C@@H](C)C[C@H]1OCc1ccc(F)cc1 | MTT | 30 µM, 72 h | inhibition | 25% |
| Cc1cccc(/C=C/C(=O)Nc2cccc(-c3ccnc(N4CCOCC4)c3)c2)c1 | MTT | 5 µM | inhibition | 32.2% |
| C[C@@H]1CC[C@@H]([C@](O)(CNCc2ccc(F)cc2)COCc2ccc(F)cc2)[C@H](OCc2ccc(F)cc2)C1 | MTT | 30 µM, 72 h | inhibition | 95% |
| C=CC(=O)c1cccnc1Nc1cc(C(F)(F)F)ccc1OCc1ccccc1 | SRB | 48 h | GI50 | 18300 nM |
| Cc1cccc(/C=C/C(=O)Nc2cc(-c3ccnc(N4CCOCC4)c3)ccn2)c1 | MTT | 5 µM | inhibition | 79.3% |
| CCOc1ccc2c(C)c(CC)c(=O)oc2c1C | MTT | 1000 µg/mL | viability | 2.44% |
| O=C(C=Cc1ccc(F)cc1)Nc1cc(-c2ccnc(N3CCC(O)CC3)c2)ccn1 | MTT | 5 µM | inhibition | 72.3% |
| Cc1c(Cc2ccccc2)c(=O)oc2c(C)c(OCC(=O)NN=Cc3ccco3)ccc12 | MTT | 31.25 µg/mL | viability | 15.3% |
| C[C@@H]1CC[C@@H]([C@](C)(O)CNCc2cccc(F)c2)[C@H](OCc2ccccc2)C1 | MTT | 10 µM, 72 h | inhibition | 41.5% |
| O=C(C=Cc1ccccc1)Nc1cccc(-c2ccnc(N3CCOCC3)c2)c1 | MTT | 5 µM | inhibition | 49% |
